The source made the active and inactive calls.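 The calls were made as follows, unless noted: active = compounds giving at least 50% inhibition in the cell-based MKP-3 phosphatase rescue imaging test; inactive = the rest.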
Key:
[1] = inhibitors of TNFa-induced NFkB p65 translocation, primary screen, imaging, HUVEC, MLSMR starter and 10KST1 sets (AID 438;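 active = inhibition above 20% together with a positive visual image hit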;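 also: compound added about 3h40 before a 20 min TNFalpha stimulation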;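 as to inhibition: signal is the nuclear over cytoplasmic p65 intensity ratio per well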); conditions: HUVEC TNFa-induced p65 nuclear translocation; cell count: measured here: nuclei count (cytotoxicity indicator), at 2.08 µM; inhibition: at 2 µM, stronger effect = higher value, 0% TNFa-plus-vehicle, 100% no-TNFa wells
[2] = inhibitors of E-selectin induction by TNFa, primary screen, imaging, HUVEC, immunofluorescence, MLSMR starter and 10KST1 sets (AID 487;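 active = visually confirmed hit in the image check and inhibition above 20%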;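 as to inhibition: signal is fraction of cell area covered by stained E-selectin grains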;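 as to nuclei count: 100% = median nuclei count of all wells on the same plate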); conditions: HUVEC TNFalpha-induced E-selectin immunofluorescence imaging, at 2 µM; inhibition: stronger effect = higher value; nuclei count: measured here: cell number, toxicity
[3] = DUSP6 inhibitors restoring Erk phosphorylation by chemical complementation, primary imaging in DUSP6-transfected HeLa (AID 609); conditions: HeLa MKP-3 transfected, phospho-Erk imaging KS statistic, at 10 µM, cells stimulated with TPA for 15 min;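 as to inhibition: phospho-Erk level distribution per well compared with pooled transfected vehicle control wells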
[4] = molecular target: Dual specificity protein phosphatase 6 (Homo sapiens) (UniProt Q16828); experiment: as above; conditions: HeLa MKP-3 transfected, phospho-Erk imaging KS statistic; at 10 µM; stronger effect = higher value; cells stimulated with TPA for 15 min
Sequence of Dual specificity protein phosphatase 6 (Homo sapiens) (Q16828 whole entry, looked up): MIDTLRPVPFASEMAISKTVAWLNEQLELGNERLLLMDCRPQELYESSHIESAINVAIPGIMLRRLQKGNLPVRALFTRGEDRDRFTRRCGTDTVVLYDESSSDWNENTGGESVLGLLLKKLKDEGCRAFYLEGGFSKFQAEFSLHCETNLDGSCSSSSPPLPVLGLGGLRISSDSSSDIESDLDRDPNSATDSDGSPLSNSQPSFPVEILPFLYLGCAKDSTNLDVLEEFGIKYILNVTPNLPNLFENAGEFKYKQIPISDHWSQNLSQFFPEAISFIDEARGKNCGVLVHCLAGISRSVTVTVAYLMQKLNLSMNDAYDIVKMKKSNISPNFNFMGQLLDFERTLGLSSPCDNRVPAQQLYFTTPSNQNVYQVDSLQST

[5] = molecular target: Voltage-gated potassium channel subunit beta-2 (Rattus norvegicus) (UniProt P62483); experiment: KvBeta enzyme negative modulators, primary screen, biochemical, NADPH fluorescence (AID 622;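 active = fluorescence slope higher than the sample average by over 3 SD, cut at about -0.22 in these data, passing the limit was not always enough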;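 also: slope of raw intensity against log time taken from 70 to 1610 s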); conditions: recombinant KvBeta, 4-cyanobenzaldehyde reduction, at 10 µM, stronger effect = higher value
Sequence of Voltage-gated potassium channel subunit beta-2 (Rattus norvegicus) (P62483 whole entry, looked up): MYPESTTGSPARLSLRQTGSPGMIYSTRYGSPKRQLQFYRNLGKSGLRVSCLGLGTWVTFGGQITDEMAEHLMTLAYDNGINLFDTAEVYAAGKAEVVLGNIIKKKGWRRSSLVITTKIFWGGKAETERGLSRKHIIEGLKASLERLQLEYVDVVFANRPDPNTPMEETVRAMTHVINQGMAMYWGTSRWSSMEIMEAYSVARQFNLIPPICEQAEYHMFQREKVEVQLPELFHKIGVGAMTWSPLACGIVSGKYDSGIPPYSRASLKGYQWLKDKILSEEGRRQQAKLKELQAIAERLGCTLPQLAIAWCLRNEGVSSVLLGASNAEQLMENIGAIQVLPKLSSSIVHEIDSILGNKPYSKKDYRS

[6] = molecular target: Voltage-gated potassium channel subunit beta-2 (Rattus norvegicus) (UniProt P62483); experiment: KvBeta positive modulators, primary screen, biochemical, NADPH fluorescence (AID 623;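 active = NADPH fluorescence slope more negative than the mean of all samples by about 3 SD, 99.7% confidence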;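 also: fluorescence intensity change per second fitted from 20 to 320 s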); conditions: Recombinant KvBeta, NADPH fluorescence decrease slope, 10 min; at 10 µM; stronger effect = lower value
[7] = molecular target: Muscarinic acetylcholine receptor M4 (Homo sapiens) (UniProt P08173); experiment: compounds altering M4/GIRK thallium flux, either direction, primary screen, M4 allosteric agonist project, cell-based, HEK293 M4/GIRK, BTC-AM (AID 625;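 active = fluorescence slope after compound addition differing from the mean of all tested samples at 99.7% confidence, mostly higher but some lower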;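 also: thallium influx through GIRK channels coupled to M4 in HEK293 cells with BTC-AM dye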); conditions: at 10 µM, actives lie on both sides
Sequence of Muscarinic acetylcholine receptor M4 (Homo sapiens) (P08173 whole entry, looked up): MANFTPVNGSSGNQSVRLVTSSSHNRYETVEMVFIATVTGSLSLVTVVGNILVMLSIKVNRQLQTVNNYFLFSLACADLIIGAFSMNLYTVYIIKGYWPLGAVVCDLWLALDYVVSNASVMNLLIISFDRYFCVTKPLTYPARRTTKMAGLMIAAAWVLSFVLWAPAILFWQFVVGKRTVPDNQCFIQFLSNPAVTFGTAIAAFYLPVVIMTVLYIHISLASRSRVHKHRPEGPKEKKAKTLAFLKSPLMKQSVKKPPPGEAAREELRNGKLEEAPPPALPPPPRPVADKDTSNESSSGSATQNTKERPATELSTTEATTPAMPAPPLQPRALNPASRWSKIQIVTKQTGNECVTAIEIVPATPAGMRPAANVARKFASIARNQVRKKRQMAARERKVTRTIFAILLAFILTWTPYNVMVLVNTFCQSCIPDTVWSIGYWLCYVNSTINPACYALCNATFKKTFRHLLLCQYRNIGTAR
How it was run: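 assay system = HEK293 cells with M4 receptor and GIRK channels | medium = pH 7.3 thallium assay buffer | doses = 10 µM final, single point | timing = cells overnight at 37 °C, BTC-AM loading 1 h, reads 2 min total | signal = BTC-AM fluorescence, 1 Hz kinetic reads | read-out = post-addition slope, 15–24 s, of baseline-normalized fluorescence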

[8] = inhibitors of larval lipid processing in zebrafish, primary screen, whole organism, PED6 fluorescence, gall bladder and intestine (AID 686;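 active = a full or partial loss of lipid-probe fluorescence in the fish gall bladder, intestine or both, judged by eye; inactive = no fluorescence loss, or compound toxic to the fish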;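 also: larvae 5 to 7 days old with five fish per well; signal comes from phospholipase A2 cleavage of quenched PED6 carried via bile; overnight exposure to compound and PED6 before scoring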); conditions: Zebrafish larvae PED6 lipid processing, fluorescence scoring; screened at 20 µM (by protocol)
How it was run: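 Also added: quenched phospholipase substrate PED6, 100 nM final, ingested by larvae; System: zebrafish larvae, 5-7 d; Quantity: 5 larvae per well; Compound: 20 µM single dose; Schedule: overnight compound and PED6 incubation; Read-out: visual per-well fluorescence inhibition score; Measured by: By-eye fluorescence microscopy; Medium: E3.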

[9] = inhibitors of Chlamydomonas gravitaxis, primary screen, whole organism, Chlamydomonas reinhardtii, WT vs cilia-less mutant, absorbance, 96-well (AID 463189;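 active = inhibition at or above 50% relative to wild type and mutant plate controls; inactive = inhibition below 50%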;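 also: 0% = wild type cc124 cells in DMSO and 100% = ciliumless bld1 mutant cells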); conditions: OD600 absorbance, 2 days, at 10 µM, stronger effect = higher value
[10] = measured here: cell density z-score
[11] = measured here: nuclear c-Myc green intensity z-score
[12] = measured here: nuclear pErk red intensity z-score, stronger effect = higher value

Compound | cell count [1] | inhibition [1] | inhibition [2] | nuclei count [2] [%] | z-score [3, 10] | z-score [3, 11] | z-score [3, 12] | inhibition [4] | fluorescence slope [5] | NADPH fluorescence slope [6] | fluorescence slope [7] | outcome [8] | inhibition [9]
C=CCOn1c(=O)c(-c2ccc(OC)cc2)[n+]([O-])c2ccccc21 | 586 | -10.1% (inactive) | -77.9% (inactive) | 148 | 0.271 | 0.00215 | -0.813 | 13.9% (inactive) | -0.416 (inactive) | -5.2e-05 (inactive) | 0.00502 (inactive) | inactive | 19.7% (inactive)
Cc1nn(CC(N)=O)c(=O)c2ccccc12 | 579 | -2.9% (inactive) | -62.8% (inactive) | 142 | 2.22 | -0.838 | 0.00121 | 10.9% (inactive) | -0.485 (inactive) | -0.00011 (inactive) | 0.00427 (inactive) | inactive | -4.61% (inactive)
CCCC(=O)Nc1nn(CCC)c2nc3ccccc3cc12 | 632 | -8.1% (inactive) | 7.7% (inactive) | 142 | -0.342 | -1.58 | 0.919 | 2.71% (inactive) | -0.481 (inactive) | -6.7e-05 (inactive) | 0.00673 (inactive) | inactive | 6.78% (inactive)
Cc1nn(C)cc1/C=N/n1nnnc1N | 680 | -10.2% (inactive) | -45.8% (inactive) | 155 | 0.00474 | -1.39 | 0.944 | 4.37% (inactive) | -0.487 (inactive) | -3.8e-05 (inactive) | 0.00512 (inactive) | inactive | 11.8% (inactive)
Cc1cc(=O)oc(C)c1C(=O)NCCC1=CCCCC1 | 603 | -7.1% (inactive) | -25.9% (inactive) | 114 | -1.14 | 1.4 | 1.29 | 1.63% (inactive) | -0.415 (inactive) | -3.7e-05 (inactive) | 0.00474 (inactive) | inactive | -3.01% (inactive)
CCCCCNC(=O)C(C#N)c1nc2ccccc2nc1N1CC(C)OC(C)C1 (stereo not drawn) | 366 | -5.7% (inactive) | -192% (inactive) | 130 | 1.56 | -0.566 | -0.352 | 19.4% (inactive) | -0.482 (inactive) | -8.1e-05 (inactive) | 0.00502 (inactive) | inactive | -1.81% (inactive)
C#CC1CN(Cc2ccccc2)CC(C#C)N1C (stereo not drawn) | 690 | -3% (inactive) | 9% (inactive) | 156 | -0.126 | -0.517 | 1.32 | -7.67% (inactive) | -0.44 (inactive) | -3.5e-05 (inactive) | 0.00453 (inactive) | inactive | -0.669% (inactive)
CCCCc1cc(=O)oc2c(CN3CCCC3)c(O)ccc12 | 600 | -1.9% (inactive) | 32.2% (inactive) | 151 | 0.99 | -0.992 | -0.105 | 4.37% (inactive) | -0.0163 (inactive) | 5.9e-06 (inactive) | 0.00474 (inactive) | inactive | -2.81% (inactive)
CC1(C)Cc2c(c(N3CCCCC3)[nH]c(=S)c2C#N)CS1 | 574 | -7.8% (inactive) | -103% (inactive) | 151 | -0.509 | -1.94 | 0.0392 | -10.6% (inactive) | -0.479 (inactive) | -0.000148 (inactive) | 0.00629 (inactive) | inactive | 12.9% (inactive)
COc1cccc(NC(=O)c2cc(C(=O)Nc3cccc(OC)c3)n(C)n2)c1 | 589 | 5.1% (inactive) | -73.5% (inactive) | 108 | -0.897 | 0.197 | 0.57 | 1.12% (inactive) | -0.504 (inactive) | -3.5e-05 (inactive) | 0.00667 (inactive) | inactive | -5.34% (inactive)
CC1(C)Cc2c(C#N)c(SCc3nc4ccccc4[nH]3)nc(N3CCOCC3)c2CO1 | 464 | -6.9% (inactive) | -111% (inactive) | 99.1 | -1.63 | 0.58 | -0.0845 | 3.97% (inactive) | -0.39 (inactive) | 1.4e-05 (inactive) | 0.00539 (inactive) | inactive | -18.5% (inactive)
Cc1c(C)n(C(=O)CSc2nccn2C)c2ccccc12 | 625 | 8.3% (inactive) | -34.7% (inactive) | 106 | -0.766 | 1.61 | 0.593 | 1.63% (inactive) | -0.416 (inactive) | -3.5e-05 (inactive) | 0.00619 (inactive) | inactive | -7.86% (inactive)
COC(=O)c1[nH]c(C)c(/C(O)=C2\C(=O)C(=O)N(CCN3CCOCC3)C2c2ccccc2OC)c1C (stereo not drawn) | 610 | -6% (inactive) | -13.3% (inactive) | 168 | -1.87 | 0.251 | -0.629 | -7.28% (inactive) | -0.491 (inactive) | -0.000142 (inactive) | 0.00635 (inactive) | inactive | 5.11% (inactive)
COCCOC(=O)c1c(C)oc2ccc(OC(=O)COc3c(F)c(F)c(F)c(F)c3F)cc12 | 524 | -3.3% (inactive) | -26.1% (inactive) | 98.8 | -0.212 | -0.943 | 0.127 | -2.09% (inactive) | -0.461 (inactive) | -2.6e-05 (inactive) | 0.0112 (inactive) | inactive | -9.48% (inactive)
COc1ccc(CCn2c(C)cc3c(c2=O)C(c2ccc4c(c2)OCO4)C(C#N)=C(N)O3)cc1OC (stereo not drawn) | 697 | -0.5% (inactive) | -141% (inactive) | 170 | 1.12 | 0.0675 | -1.33 | 9.61% (inactive) | -0.468 (inactive) | -4.4e-05 (inactive) | 0.00505 (inactive) | inactive | 5.67% (inactive)
Cn1c(NCc2ccccc2)nc2c1c(=O)n(Cc1ccc(Br)cc1)c(=O)n2C | 696 | -21.9% (inactive) | -78.3% (inactive) | 171 | 0.333 | 0.526 | 0.876 | 13.9% (inactive) | -0.47 (inactive) | -5.2e-05 (inactive) | 0.00559 (inactive) | inactive | 36.1% (inactive)
O=C1C(=O)N(Cc2cccnc2)C(c2ccccn2)/C1=C(/O)c1ccccc1 (stereo not drawn) | 620 | -5.9% (inactive) | -74.4% (inactive) | 158 | -0.531 | 0.731 | -0.436 | -8.95% (inactive) | -0.503 (inactive) | -6.6e-05 (inactive) | 0.00562 (inactive) | inactive | 6.67% (inactive)
C=CCN(C(=O)CCC(=O)O)C1CC(=O)N(c2ccc(OC)cc2)C1=O (stereo not drawn) | 549 | 0.4% (inactive) | 17.4% (inactive) | 97.5 | 1.91 | 0.0386 | -1.01 | 14.7% (inactive) | -0.482 (inactive) | -3.4e-05 (inactive) | 0.005 (inactive) | inactive | -19.1% (inactive)
CN(CCNC(=O)c1ccc(/C=N/O)nc1)Cc1ccccc1 | 620 | -9.1% (inactive) | -41% (inactive) | 182 | -0.419 | -0.398 | -0.0227 | 1.63% (inactive) | -0.479 (inactive) | -5.2e-05 (inactive) | 0.00471 (inactive) | inactive | 1.08% (inactive)
N#Cc1c2c(c(-c3ccccc3)[nH]c1=O)CCCC2 | 580 | -9.4% (inactive) | -88.6% (inactive) | 140 | -0.665 | -0.156 | -4.21 | 16.5% (inactive) | -0.377 (inactive) | -0.000105 (inactive) | 0.00448 (inactive) | inactive | -4.11% (inactive)
CCCCSc1nc(N)c(C#N)c(-c2cccs2)c1C#N | 652 | -3.4% (inactive) | -1.9% (inactive) | 141 | 1.43 | 0.907 | -0.946 | -4.7% (inactive) | -0.432 (inactive) | -1.7e-05 (inactive) | 0.00886 (inactive) | inactive | -8.35% (inactive)
CCCCOC(=O)c1ccc(NC(=O)CSc2nncn2C)cc1 | 507 | -8.4% (inactive) | -82.5% (inactive) | 168 | -0.268 | -0.273 | 0.565 | -0.624% (inactive) | -0.456 (inactive) | -6.8e-05 (inactive) | 0.00538 (inactive) | inactive | 5.5% (inactive)
CCSC1=C(C#N)C(c2cccs2)C(C(=O)OC)=C(C)N1 (stereo not drawn) | 704 | -1% (inactive) | -26.7% (inactive) | 161 | 1.09 | -0.139 | -1.35 | 2.46% (inactive) | -0.442 (inactive) | -5.3e-05 (inactive) | 0.00541 (inactive) | inactive | -1.08% (inactive)
N#C/C(=C\c1c(N2CCC(C(N)=O)CC2)nc2ccccn2c1=O)S(=O)(=O)c1ccccc1 | 444 | -3.7% (inactive) | -112% (inactive) | 144 | 1.56 | -0.902 | -1.07 | 12.7% (inactive) | -0.423 (inactive) | -2.9e-05 (inactive) | 0.00437 (inactive) | inactive | 4.15% (inactive)
CCN(CC)CCCN1C(=O)C(=O)/C(=C(/O)c2ccccc2)C1c1cc(OC)ccc1OC (stereo not drawn) | 414 | -1.4% (inactive) | -75.8% (inactive) | 153 | -0.00303 | -1.03 | 1.76 | 1.48% (inactive) | -0.469 (inactive) | -0.000138 (inactive) | 0.00498 (inactive) | inactive | 32.7% (inactive)
O=C1NC(=O)C(c2cn(-c3ccccc3)nc2-c2ccc(F)cc2)N1 (stereo not drawn) | 664 | 1.3% (inactive) | -12.6% (inactive) | 115 | 0.135 | -0.561 | -0.862 | 3.49% (inactive) | -0.46 (inactive) | -5.3e-05 (inactive) | 0.005 (inactive) | inactive | 2.79% (inactive)
